Assay results as given in ChEMBL document CHEMBL1124118, “Design, synthesis, and antineoplastic activity of 2'-deoxy-2'-methylidenecytidine” (J Med Chem, 1988).
Values after ≈ are worked out from the molar mass of the structure shown.

What was measured:
Format in all cases: functional, cell-based
TE-2 = assay: In vitro inhibitory effect on growth of human esophagus […] cell lines (TE2).
Outline: (§1)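 MTT growth-inhibition assay (Carmichael method). Tumor cells seeded at 1 × 10^4 per well and incubated with or without compound for 72 h. MTT then added and OD(550-660 nm) read. % inhibition = [1 − (OD sample / OD control)] × 100. IC50 (μg/mL) taken as the concentration giving 50% inhibition of cell growth.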

SW480 = assay: In vitro inhibitory effect on growth of human colon adenocarcinoma cell lines (SW480).; outline: as §1
K562 = assay: In vitro inhibitory effect on growth of human chronic myelogenous leukemic K562 cell lines.; outline: as §1
T-24 = assay: In vitro inhibitory effect on growth of human bladder transitional-carcinoma cell lines (T24).; outline: as §1
CCRF-CEM = assay: In vitro inhibitory effect on growth of human T-cell acute lymphoblastoid leukemic CCRFCEM cell lines.; outline: as §1
MOLT-4 = assay: In vitro inhibitory effect on growth of human T-cell acute lymphoblastic leukemic MOLT 4 cell lines.; outline: as §1
L1210 = assay: In vitro inhibitory effect on growth of mouse leukemic L1210 cell lines.; outline: as §1
PC10 [1] = assay: In vitro inhibitory effect on growth of human lung squamous cell carcinoma cell lines (PC10).
Outline: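 Cells seeded at 1 × 10^4/well and incubated with or without compound for 72 h. MTT was then added and OD(550-660 nm) was read. % inhibition = [1 − (OD of sample well / OD of control well)] × 100. IC50 (μg/mL) is the concentration giving 50% inhibition of cell growth.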

PC10 [2] = assay: In vitro inhibitory effect on growth of human lung squamous cell carcinom cell lines (PC10).; outline: as §1

SMILES	IC50 (TE-2)	IC50 (SW480)	IC50 (K562)	IC50 (T-24)	IC50 (CCRF-CEM)	IC50 (MOLT-4)	IC50 (L1210)	IC50 (PC10 [1])	IC50 (PC10 [2])
O=c1[nH]cc(F)c(=O)[nH]1 [FLUOROURACIL]	3.9 mg/L (≈ 30 µM)	3.3 mg/L (≈ 25.4 µM)	38 mg/L (≈ 292 µM)	6.1 mg/L (≈ 46.9 µM)	40 mg/L (≈ 308 µM)	3.8 mg/L (≈ 29.2 µM)	0.32 mg/L (≈ 2.46 µM)	> 100 mg/L	
C=C1C(n2ccc(N)nc2=O)O[C@H](CO)[C@@H]1O (some centres undefined)	2.9 mg/L (≈ 12.1 µM)	3.8 mg/L (≈ 15.9 µM)	1.2 mg/L (≈ 5.02 µM)	3.7 mg/L (≈ 15.5 µM)	0.047 mg/L (≈ 0.196 µM)	0.025 mg/L (≈ 0.105 µM)	0.11 mg/L (≈ 0.46 µM)		60.5 mg/L (≈ 253 µM)
Nc1ccn([C@@H]2O[C@H](CO)[C@@H](O)[C@@H]2O)c(=O)n1 [CYTARABINE]	> 100 mg/L	> 100 mg/L	3.2 mg/L (≈ 13.2 µM)	> 100 mg/L	0.065 mg/L (≈ 0.267 µM)	0.056 mg/L (≈ 0.23 µM)	0.097 mg/L (≈ 0.399 µM)	> 100 mg/L	
